Measured values as given in ChEMBL document CHEMBL3351634, “Novel sulfonamides bearing pyrrole and pyrrolopyrimidine moieties as carbonic anhydrase inhibitors: Synthesis, cytotoxic activity and molecular modeling” (Eur J Med Chem, 2014).

Tests used:
MCF7 [1] = assay: Cytotoxicity against human MCF7 cells assessed as cell survival at 50 uM after 48 hrs by sulforhodamine-B assay; type: functional; settings: MCF7, 48 h, read-out: Survival
Procedure, shortened: (§1)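 Cells plated at 10⁴ per well and left 24 h to attach, then exposed for 48 h at 37 °C under 5% CO₂, with triplicate wells per concentration. Cells were fixed, washed and stained 30 min with 0.4% (wt/vol) SRB in 1% acetic acid. Unbound dye was removed with four 1% acetic acid washes and bound stain recovered in Tris-EDTA. Colour was read on an ELISA reader and expressed as surviving fraction.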

MCF7 [2] = assay: Cytotoxicity against human MCF7 cells assessed as cell survival at 100 uM after 48 hrs by sulforhodamine-B assay; type: functional; settings: MCF7, 48 h, read-out: Survival; procedure, shortened: as §1
MCF7 [3] = assay: Cytotoxicity against human MCF7 cells assessed as cell survival at 25 uM after 48 hrs by sulforhodamine-B assay; type: functional; settings: MCF7, 48 h, read-out: Survival; procedure, shortened: as §1
MCF7 [4] = assay: Cytotoxicity against human MCF7 cells assessed as cell survival at 10 uM after 48 hrs by sulforhodamine-B assay; type: functional; settings: MCF7, 48 h, read-out: Survival; procedure, shortened: as §1
MCF7 [5] = assay: Cytotoxicity against human MCF7 cells after 48 hrs by sulforhodamine-B assay; settings: MCF7, 48 h
Carbonic anhydrase 9 = Carbonic anhydrase 9 (Homo sapiens, UniProt Q16790); assay: Inhibition of human recombinant carbonic anhydrase 9 preincubated for 15 mins by stopped-flow CO2 hydrase assay
Carbonic anhydrase 1 = Carbonic anhydrase 1 (Homo sapiens, UniProt P00915); assay: Inhibition of human recombinant carbonic anhydrase 1 preincubated for 15 mins by stopped-flow CO2 hydrase assay
Sequence of Carbonic anhydrase 1 (P00915 whole entry): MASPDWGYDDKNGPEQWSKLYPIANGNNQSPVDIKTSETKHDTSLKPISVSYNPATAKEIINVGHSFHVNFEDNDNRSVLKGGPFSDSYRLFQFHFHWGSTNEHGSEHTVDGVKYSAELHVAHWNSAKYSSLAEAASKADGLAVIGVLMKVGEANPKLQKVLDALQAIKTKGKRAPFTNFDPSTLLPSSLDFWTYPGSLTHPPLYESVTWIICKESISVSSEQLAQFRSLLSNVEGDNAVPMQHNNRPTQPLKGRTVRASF

Carbonic anhydrase 2 = Carbonic anhydrase 2 (Homo sapiens, UniProt P00918); assay: Inhibition of human recombinant carbonic anhydrase 2 preincubated for 15 mins by stopped-flow CO2 hydrase assay

Compound | viability at 50 µM (MCF7 [1]) | viability at 100 µM (MCF7 [2]) | viability at 25 µM (MCF7 [3]) | viability at 10 µM (MCF7 [4]) | IC50 (MCF7 [5]) | Ki (Carbonic anhydrase 9) | Ki (Carbonic anhydrase 1) | Ki (Carbonic anhydrase 2)
N#Cc1c(-c2ccc(Br)cc2)cn(-c2ccc(S(N)(=O)=O)cc2)c1NC(=S)Nc1ccccc1 | 22.7% | 21.7% | 23.5% | 30.8% | 7.29 µM | 0.0624 µM |  | 
CC(=O)CC(=O)Nc1c(C#N)c(-c2ccc(Br)cc2)cn1-c1ccc(S(N)(=O)=O)cc1 | 28% | 29.1% | 28.2% | 29% | 8.11 µM | 0.0055 µM |  | 
C/C(S)=N/c1c(C#N)c(-c2ccc(Br)cc2)cn1-c1ccc(S(N)(=O)=O)cc1 | 30% | 29.9% | 31.2% | 33% | 8.11 µM | 0.006 µM |  | 
N#Cc1c(-c2ccc(Br)cc2)cn(-c2ccc(S(N)(=O)=O)cc2)c1NC(=S)Nc1ccc(Br)cc1 | 27.7% | 29% | 28% | 29.8% | 8.15 µM |  |  | 
N#Cc1c(-c2ccc(Br)cc2)cn(-c2ccc(S(N)(=O)=O)cc2)c1N |  |  |  |  | 7.56 µM |  |  | 
Nc1nc(=S)[nH]c2c1c(-c1ccc(Br)cc1)cn2-c1ccc(S(N)(=O)=O)cc1 | 19.9% | 25% | 25.5% | 23.1% | 6.46 µM | 0.0429 µM |  | 
NS(=O)(=O)c1ccc(-n2cc(-c3ccc(Br)cc3)c3c(=O)n(C(=O)c4ccccc4)c(-c4ccccc4)nc32)cc1 | 28.4% | 26.8% | 31.8% | 36.6% | 8.11 µM | 0.0065 µM | > 10 µM | 
Cc1ccc(-n2c(=S)[nH]c3c(c(-c4ccc(Br)cc4)cn3-c3ccc(S(N)(=O)=O)cc3)c2=N)cc1 | 22.9% | 24.5% | 24.2% | 25% | 6.46 µM |  |  | 
Cc1nc(S)c2c(-c3ccc(Br)cc3)cn(-c3ccc(S(N)(=O)=O)cc3)c2n1 | 19.8% | 23.1% | 21.8% | 23.6% | 6.74 µM | 0.0054 µM |  | 
N#Cc1c(-c2ccc(Br)cc2)cn(-c2ccc(S(N)(=O)=O)cc2)c1NC(=S)Nc1ccc([N+](=O)[O-])cc1 | 25.5% | 26% | 27.6% | 28% | 8.11 µM | 0.0866 µM |  | 
N#Cc1c(-c2ccc(Br)cc2)cn(-c2ccc(S(N)(=O)=O)cc2)c1NC(=S)Nc1ccc(I)cc1 | 28.1% | 28.8% | 29% | 31.2% | 8.15 µM | 0.46 µM |  | 
Cc1ccc(S(=O)(=O)Nc2c(C#N)c(-c3ccc(Br)cc3)cn2-c2ccc(S(N)(=O)=O)cc2)cc1 | 22.2% | 21.4% | 27.1% | 32.4% | 7.56 µM | 0.171 µM |  | 
Nc1nc(=O)[nH]c2c1c(-c1ccc(Br)cc1)cn2-c1ccc(S(N)(=O)=O)cc1 | 20.3% | 23.8% | 27.6% | 27% | 6.74 µM | 0.0244 µM |  | 
COc1ccc(NC(=S)Nc2c(C#N)c(-c3ccc(Br)cc3)cn2-c2ccc(S(N)(=O)=O)cc2)cc1 | 24.9% | 21.7% | 26.3% | 26.2% | 7.01 µM |  |  | 
N#Cc1c(-c2ccc(Br)cc2)cn(-c2ccc(S(N)(=O)=O)cc2)c1NC(=O)c1ccc(Br)cc1 | 24.9% | 25.4% | 32.7% | 35.8% | 7.56 µM |  |  | 
N#Cc1c(-c2ccc(Br)cc2)cn(-c2ccc(S(N)(=O)=O)cc2)c1NC(=S)Nc1ccc(S(N)(=O)=O)cc1 | 25.5% | 27.6% | 29.1% | 31.1% | 8.13 µM | 0.0512 µM |  | 
NS(=O)(=O)c1ccc(-n2cc(-c3ccc(Br)cc3)c3c(=O)n(C(=O)c4ccc(Cl)cc4)c(-c4ccc(Cl)cc4)nc32)cc1 | 20.1% | 29.5% | 29.3% | 54.9% | 13.1 µM | 0.488 µM | > 10 µM | > 10 µM
NS(=O)(=O)c1ccc(-n2cc(-c3ccc(Br)cc3)c3c(=S)[nH]c(=S)[nH]c32)cc1 | 21.9% | 22.5% | 29.4% | 33.7% | 7.56 µM | 0.0071 µM |  | 
N#Cc1c(-c2ccc(Br)cc2)cn(-c2ccc(S(N)(=O)=O)cc2)c1NS(=O)(=O)c1ccccc1 | 20.2% | 23.2% | 29% | 27.2% | 7.01 µM | 0.849 µM |  | 
N#Cc1c(-c2ccc(Br)cc2)cn(-c2ccc(S(N)(=O)=O)cc2)c1NC(=S)Nc1ccc(Cl)cc1 | 26% | 29% | 25.7% | 28.8% | 8.12 µM | 0.0903 µM |  | 
